Results taken from ChEMBL document CHEMBL4689842, “EUbOPEN Chemogenomics Library wave 1” (2021).
Where “and” joins values, the source holds several entries; their conditions need not be identical. Equal entries are not always repeated.

Test system: HEK-293T
Experiment: Multiplex assay against HEK293T;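 on Population Tubulin-Different-Phenotype (%): share of the cells with healthy nuclei that show this phenotype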
Assay type: toxicity, cell-based
Settings: human
How it was run: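 Tubulin, mitochondrial-mass and membrane-permeability phenotypes are per cents of healthy-nucleus cells. Cells were gated by CellPathfinder machine learning into Hoechst high-intensity objects or normal cells, normal cells into healthy, pyknosed or fragmented nuclei, and pyknosed cells into mitotic or apoptotic. Before that, live cells stained at seeding with Hoechst33342, BioTracker Green Microtubule Cytoskeleton Dye, MitoTracker Red and Annexin V Alexa Fluor 680 were imaged on a CQ1 microscope at 37°C and 5% CO2 after compound addition.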

[1] = 12 h, 1 µM, compound concentration 1 uM, replicate 1
[2] = 12 h, 1 µM, compound concentration 1 uM, replicate 2
[3] = 12 h, 10 µM, compound concentration 10 uM, replicate 1
[4] = 12 h, 10 µM, compound concentration 10 uM, replicate 2
[5] = 24 h, 1 µM, compound concentration 1 uM, replicate 1
[6] = 24 h, 1 µM, compound concentration 1 uM, replicate 2
[7] = 24 h, 10 µM, compound concentration 10 uM, replicate 1
[8] = 24 h, 10 µM, compound concentration 10 uM, replicate 2
[9] = 48 h, 1 µM, compound concentration 1 uM, replicate 1
[10] = 48 h, 1 µM, compound concentration 1 uM, replicate 2
[11] = 48 h, 10 µM, compound concentration 10 uM, replicate 1
[12] = 48 h, 10 µM, compound concentration 10 uM, replicate 2

## CN(C)C(=O)C(CCN1CCC(O)(c2ccc(Cl)cc2)CC1)(c1ccccc1)c1ccccc1.Cl [LOPERAMIDE HYDROCHLORIDE]
[1]
  Population Apoptotic (%): 70%
  Population Fragmented Nuclei (%): 10%
  Population Healthy Nuclei (%): 37%
  Population Hoechst High Intensity Objects (%): 16%
  Population Membrane Permeable-Phenotype (%): 2%
  Population Mitochondria Different-Phenotype (%): 92%
  Population Mitotic Cells (%): 29%
  Population Normal (%): 83%
  Population Pyknosed Nuclei (%): 51%
  Population Tubulin-Different-Phenotype (%): 83%
  Total Cell Count: 254
[2]
  Population Apoptotic (%): 56%
  Population Fragmented Nuclei (%): 4%
  Population Healthy Nuclei (%): 30%
  Population Hoechst High Intensity Objects (%): 0%
  Population Membrane Permeable-Phenotype (%): 6%
  Population Mitochondria Different-Phenotype (%): 95%
  Population Mitotic Cells (%): 43%
  Population Normal (%): 99%
  Population Pyknosed Nuclei (%): 65%
  Population Tubulin-Different-Phenotype (%): 85%
  Total Cell Count: 208
[3]
  Population Apoptotic (%): 91%
  Population Fragmented Nuclei (%): 10%
  Population Healthy Nuclei (%): 7%
  Population Hoechst High Intensity Objects (%): 20%
  Population Membrane Permeable-Phenotype (%): 0%
  Population Mitochondria Different-Phenotype (%): 100%
  Population Mitotic Cells (%): 8%
  Population Normal (%): 79%
  Population Pyknosed Nuclei (%): 82%
  Population Tubulin-Different-Phenotype (%): 86%
  Total Cell Count: 258
[4]
  Population Apoptotic (%): 98%
  Population Fragmented Nuclei (%): 6%
  Population Hoechst High Intensity Objects (%): 15%
  Population Mitotic Cells (%): 1%
  Population Normal (%): 84%
  Population Pyknosed Nuclei (%): 86%
  Population Tubulin-Different-Phenotype (%): 70%
  Total Cell Count: 158
[5]
  Population Apoptotic (%): 73%
  Population Fragmented Nuclei (%): 11%
  Population Healthy Nuclei (%): 35%
  Population Hoechst High Intensity Objects (%): 16%
  Population Membrane Permeable-Phenotype (%): 1%
  Population Mitochondria Different-Phenotype (%): 90%
  Population Mitotic Cells (%): 26%
  Population Normal (%): 83%
  Population Pyknosed Nuclei (%): 53%
  Population Tubulin-Different-Phenotype (%): 80%
  Total Cell Count: 259
[6]
  Population Apoptotic (%): 65%
  Population Fragmented Nuclei (%): 3%
  Population Healthy Nuclei (%): 48%
  Population Hoechst High Intensity Objects (%): 0%
  Population Membrane Permeable-Phenotype (%): 3%
  Population Mitochondria Different-Phenotype (%): 94%
  Population Mitotic Cells (%): 34%
  Population Normal (%): 99%
  Population Pyknosed Nuclei (%): 47%
  Population Tubulin-Different-Phenotype (%): 89%
  Total Cell Count: 242
[7]
  Population Apoptotic (%): 88%
  Population Fragmented Nuclei (%): 16%
  Population Healthy Nuclei (%): 8%
  Population Hoechst High Intensity Objects (%): 23%
  Population Membrane Permeable-Phenotype (%): 0%
  Population Mitochondria Different-Phenotype (%): 100%
  Population Mitotic Cells (%): 11%
  Population Normal (%): 76%
  Population Pyknosed Nuclei (%): 75%
  Population Tubulin-Different-Phenotype (%): 73%
  Total Cell Count: 297
[8]
  Population Apoptotic (%): 96%
  Population Fragmented Nuclei (%): 7%
  Population Hoechst High Intensity Objects (%): 12%
  Population Mitochondria Different-Phenotype (%): 91%
  Population Mitotic Cells (%): 3%
  Population Normal (%): 87%
  Population Pyknosed Nuclei (%): 84%
  Population Tubulin-Different-Phenotype (%): 75%
  Total Cell Count: 162
[9]
  Population Apoptotic (%): 75%
  Population Fragmented Nuclei (%): 16%
  Population Healthy Nuclei (%): 45%
  Population Hoechst High Intensity Objects (%): 16%
  Population Membrane Permeable-Phenotype (%): 0%
  Population Mitochondria Different-Phenotype (%): 86%
  Population Mitotic Cells (%): 24%
  Population Normal (%): 83%
  Population Pyknosed Nuclei (%): 37%
  Population Tubulin-Different-Phenotype (%): 80%
  Total Cell Count: 322
[10]
  Population Apoptotic (%): 71%
  Population Fragmented Nuclei (%): 6%
  Population Healthy Nuclei (%): 69%
  Population Hoechst High Intensity Objects (%): 3%
  Population Membrane Permeable-Phenotype (%): 1%
  Population Mitochondria Different-Phenotype (%): 83%
  Population Mitotic Cells (%): 28%
  Population Normal (%): 96%
  Population Pyknosed Nuclei (%): 23%
  Population Tubulin-Different-Phenotype (%): 89%
  Total Cell Count: 305
[11]
  Population Apoptotic (%): 85%
  Population Fragmented Nuclei (%): 25%
  Population Healthy Nuclei (%): 0%
  Population Hoechst High Intensity Objects (%): 24%
  Population Membrane Permeable-Phenotype (%): 0%
  Population Mitochondria Different-Phenotype (%): 100%
  Population Mitotic Cells (%): 14%
  Population Normal (%): 75%
  Population Pyknosed Nuclei (%): 73%
  Population Tubulin-Different-Phenotype (%): 0%
  Total Cell Count: 315
[12]
  Population Apoptotic (%): 98%
  Population Fragmented Nuclei (%): 9%
  Population Healthy Nuclei (%): 7%
  Population Hoechst High Intensity Objects (%): 19%
  Population Mitochondria Different-Phenotype (%): 90%
  Population Mitotic Cells (%): 1%
  Population Normal (%): 80%
  Population Pyknosed Nuclei (%): 82%
  Population Tubulin-Different-Phenotype (%): 72%
  Total Cell Count: 181

## C[C@H]1Oc2cc(cnc2N)-c2c(nn(C)c2C#N)CN(C)C(=O)c2ccc(F)cc21 [LORLATINIB]
[1]
  Population Apoptotic (%): 21% and 18%
  Population Fragmented Nuclei (%): 16% and 9%
  Population Healthy Nuclei (%): 66% and 76%
  Population Hoechst High Intensity Objects (%): 11% and 7%
  Population Membrane Permeable-Phenotype (%): 7% and 4%
  Population Mitochondria Different-Phenotype (%): 3% and 5%
  Population Mitotic Cells (%): 78% and 81%
  Population Normal (%): 88% and 92%
  Population Pyknosed Nuclei (%): 17% and 14%
  Population Tubulin-Different-Phenotype (%): 2% and 3%
  Total Cell Count: 529 and 617
[2]
  Population Apoptotic (%): 5% and 14%
  Population Fragmented Nuclei (%): 6% and 7%
  Population Healthy Nuclei (%): 87%
  Population Hoechst High Intensity Objects (%): 2%
  Population Membrane Permeable-Phenotype (%): 3% and 1%
  Population Mitochondria Different-Phenotype (%): 7% and 6%
  Population Mitotic Cells (%): 94% and 85%
  Population Normal (%): 97%
  Population Pyknosed Nuclei (%): 6% and 5%
  Population Tubulin-Different-Phenotype (%): 9%
  Total Cell Count: 1515 and 1456
[5]
  Population Apoptotic (%): 18% and 15%
  Population Fragmented Nuclei (%): 12% and 7%
  Population Healthy Nuclei (%): 75% and 82%
  Population Hoechst High Intensity Objects (%): 3% and 4%
  Population Membrane Permeable-Phenotype (%): 10% and 9%
  Population Mitochondria Different-Phenotype (%): 2% and 5%
  Population Mitotic Cells (%): 81% and 84%
  Population Normal (%): 96% and 95%
  Population Pyknosed Nuclei (%): 12% and 9%
  Population Tubulin-Different-Phenotype (%): 5% and 4%
  Total Cell Count: 614 and 730
[6]
  Population Apoptotic (%): 3% and 7%
  Population Fragmented Nuclei (%): 14% and 18%
  Population Healthy Nuclei (%): 80% and 78%
  Population Membrane Permeable-Phenotype (%): 8% and 3%
  Population Mitochondria Different-Phenotype (%): 1%
  Population Mitotic Cells (%): 96% and 92%
  Population Pyknosed Nuclei (%): 4% and 3%
  Population Tubulin-Different-Phenotype (%): 9% and 3%
  Total Cell Count: 2424 and 2417
